Measured values from PMC7902087 (Bioorganic & medicinal chemistry, 2020).
Where two headings read alike, the source gives them in different places.

Columns and labels:
MCF-7 cells [1] = assay: Cell cycle arrest analysis; format: cell-based, human
MCF-7 cells [2] = assay: Detection of apoptosis; format: cell-based, human; conditions: MCF-7, 24 h
[3] = system: HePG2, MCF-7, Hela and PC3 cell lines; assay: In vitro antitumor MTT assay, range over the four cell lines; format: cell-based; conditions: Homo sapiens, read-out: IC50 range towards the four cell lines
[4] = system: Hepatocellular carcinoma (HePG2); assay: In vitro antitumor MTT assay, HePG2; format: cell-based, human
[5] = system: Human prostate cancer (PC3); assay: In vitro antitumor MTT assay, PC3; format: cell-based; conditions: read-out: In vitro cytotoxicity IC50 PC3
[6] = system: Epitheliod Carcinoma Cervix cancer (Hela); assay: In vitro antitumor MTT assay, Hela; conditions: read-out: In vitro cytotoxicity IC50 Hela
[7] = system: Mammary gland Breast cancer (MCF-7); assay: In vitro antitumor MTT assay, MCF-7
[8] = system: Staphylococcus aureus ATCC 29213; assay: Minimal inhibitory concentration, S. aureus; format: cell-based; conditions: broth dilution, 37 °C 18 h
Bacillus cereus UW85 = assay: Minimal inhibitory concentration, B. cereus; format: cell-based; conditions: broth dilution, 37 °C 18 h
[9] = system: Pseudomonas aeruginosa PAO1; assay: Minimal inhibitory concentration, P. aeruginosa; format: cell-based; conditions: broth dilution, 37 °C 18 h
Outline: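 Broth microdilution with serial 1:1 dilutions of test compound in Mueller Hinton broth. Wells are inoculated with bacterial suspension at 5 × 10^6 CFU/ml, and ampicillin/clavulanic acid serves as the positive control. Plates incubate at 37 °C for 18 h. MIC is the lowest concentration with no visible growth.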

Candida albicans CS351 = assay: Minimal inhibitory concentration, C. albicans; format: cell-based; conditions: broth dilution, 37 °C 18 h
[10] = system: Human lung fibroblast (WI38) cell line; assay: In vitro cytotoxicity against human normal cells; format: cell-based; conditions: WI-38, read-out: IC50 against WI38 normal cells
[11] = read-out: In vitro cytotoxicity IC50 HePG2, MTT, Mean ± SD, n = 3
[12] = read-out: In vitro cytotoxicity IC50 MCF-7, MTT, Mean ± SD, n = 3
[13] = Homo sapiens, HepG2, read-out: In vitro cytotoxicity IC50 HePG2
[14] = Homo sapiens, MCF7, read-out: In vitro cytotoxicity IC50 MCF-7

With `C/C(=N\Nc1nc(-c2ccccc2)cs1)c1cc2ccccc2o1` [Compound 8, (E)-2-(2-(1-(benzofuran-2-yl)ethylidene)hydrazinyl)-4-(4-phenyl)thiazole] the Cell cycle comment (MCF-7 cells [1]) was “pre-G1 apoptosis and cell growth arrest at G2/M”, the “late apoptotic induction compared to control cells” value (MCF-7 cells [2]) was 98 fold and the IC50 [3] was 8.49 to 16.7 µM.

“(E)-2-(2-(1-(benzofuran-2-yl)ethylidene)hydrazineyl)-4-(benzofuran-5-yl)thiazole [Compound 10]” gave an IC50 [4, 11] of 21.2 ± 1.8 µM, an IC50 ([5]; MTT, Mean ± SD, n = 3) of 34.2 ± 2.6 µM and an IC50 ([6]; MTT, Mean ± SD, n = 3) of 24.1 ± 2.1 µM. It also gave an IC50 [7, 12] of 25.6 ± 2.2 µM.

`COc1cccc2c1C(=O)c1c(O)c3c(c(O)c1C2=O)C[C@@](O)(C(=O)CO)C[C@@H]3O[C@H]1C[C@H](N)[C@H](O)[C@H](C)O1` [DOX, doxorubicin, reference compound] was tested, and the IC50 [3] was 4.17 to 8.87 µM.

In the case of `C/C(=N\N=C\c1cccc(Cl)c1)c1cc2ccccc2o1` [Compound 23, (E)-1-(1-(benzofuran-2-yl)ethylidene)-2-((E)-3-chlorobenzylidene)hydrazine], the IC50 [4, 13] is reported as 86.5 ± 4.3 µM, the IC50 ([5]; Homo sapiens) is reported as 91.8 ± 4.9 µM and the IC50 ([6]; Homo sapiens, HeLa) is reported as greater than 100 µM. For the same compound, the IC50 [7, 14] was greater than 100 µM.

In the case of “(E)-3-(benzofuran-2-yl)-3-hydroxy-2-((E)-(2-methylphenyl) diazenyl)acrylaldehyde [Compound 17]”, the IC50 [4, 11] is reported as 72.4 ± 3.5 µM, the IC50 ([5]; MTT, Mean ± SD, n = 3) is reported as 77.6 ± 4.3 µM and the “Minimal inhibitory concentration S. aureus” value [8] is reported as 8 µg/mL. For the same compound, the “Minimal inhibitory concentration B. cereus” value (Bacillus cereus UW85) was 256 µg/mL, the “Minimal inhibitory concentration P. aeruginosa” value [9] was 512 µg/mL and the “Minimal inhibitory concentration C. albicans” value (Candida albicans CS351) was 512 µg/mL. It also gave an IC50 ([6]; MTT, Mean ± SD, n = 3) of 75 ± 4.2 µM and an IC50 [7, 12] of 83.6 ± 4.3 µM.

Work on `C/C(=N\Nc1nc(C)cs1)c1cc2ccccc2o1` [Compound 11, (E)-2-(2-(1-(benzofuran-2-yl)ethylidene)hydrazineyl)-4-methylthiazole] yielded an IC50 [3] of 4 to 8.99 µM.

Compound `COc1ccc(/N=N/C(C=O)=C(/O)c2cc3ccccc3o2)cc1` [Compound 13, (E)-3-(benzofuran-2-yl)-3-hydroxy-2-((E)-(4-methoxyphenyl)diazenyl)acrylaldehyde] has an IC50 [10] of 83.5 µM.

With `C/C(=N\N=C\c1ccc([N+](=O)[O-])cc1)c1cc2ccccc2o1` [Compound 22, (E)-1-(1-(benzofuran-2-yl)ethylidene)-2-((E)-4-nitrobenzylidene) hydrazine] the IC50 [4, 13] was 77.4 ± 3.9 µM, the IC50 ([5]; Homo sapiens) was greater than 100 µM and the IC50 ([6]; Homo sapiens, HeLa) was greater than 100 µM. The IC50 [7, 14] was 88.5 ± 4.6 µM.

In the case of “(E)-3-(benzofuran-2-yl)-3-hydroxy-2-((E)-(3-methylphenyl) diazenyl)acrylaldehyde [Compound 16]”, the IC50 [4, 11] is reported as 52.3 ± 3.1 µM, the IC50 ([5]; MTT, Mean ± SD, n = 3) is reported as 63.3 ± 3.9 µM and the “Minimal inhibitory concentration S. aureus” value [8] is reported as 64 µg/mL. The “Minimal inhibitory concentration B. cereus” value (Bacillus cereus UW85) was 128 µg/mL, the IC50 ([6]; MTT, Mean ± SD, n = 3) was 69.4 ± 4 µM and the IC50 [7, 12] was 66.2 ± 3.9 µM.

`CCOC(=O)Cc1csc(N/N=C(\C)c2cc3ccccc3o2)n1` [Compound 9, Ethyl (E)-2-(2-(2-(1-(benzofuran-2-yl)ethylidene)hydrazineyl)thiazol-4-yl)acetate] was tested, and the Cell cycle comment (MCF-7 cells [1]) was “pre-G1 apoptosis and cell growth arrest at G2/M”, the “late apoptotic induction compared to control cells” value (MCF-7 cells [2]) was 54 fold and the late apoptotic induction (MCF-7 cells [2]; control 0.15%) was 8.1%. It also gave an IC50 [3] of 6.55 to 13.1 µM.
